Test results published in ChEMBL document CHEMBL1149713, “1,2,4-benzothiadiazine linked pyrrolo[2,1-c][1,4]benzodiazepine conjugates: synthesis, DNA-binding affinity and cytotoxicity” (Bioorg Med Chem Lett, 2007).

Experiments:
ZR-75-1 = assay: Cytotoxicity against human Zr75-1 cells; type: functional, cell-based
Method in brief: (§1)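 Sulforhodamine B (SRB) assay in human cancer cell lines: lung (A549, Hop62), breast (Zr-75-1), oral (DWD, KB, Gurav), prostate (PC3). IC50 in µM, mean of three determinations. Adriamycin as reference. Where IC50 was not reached within the concentrations tested, no value is given.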

DNA [1] = assay: Binding affinity to calf thymus DNA at 20 uM after 18 hrs by thermal denaturation assay; type: nucleic-acid assay; settings: Bos taurus
DNA [2] = assay: Binding affinity to calf thymus DNA at 20 uM after 36 hrs by thermal denaturation assay; type: nucleic-acid assay; settings: Bos taurus
HOP-62 = assay: Cytotoxicity against human Hop62 cells; type: functional, cell-based; method in brief: as §1
KB = assay: Cytotoxicity against human KB cells; type: functional, cell-based; method in brief: as §1
[3] = Cytotoxicity against human DWD cells; type: functional, cell-based; method in brief: as §1
PC-3 = assay: Cytotoxicity against human PC3 cells; type: functional, cell-based; method in brief: as §1
A549 = assay: Cytotoxicity against human A549 cells; type: functional, cell-based; method in brief: as §1
[4] = Cytotoxicity against human Gurav cells; type: functional, cell-based; method in brief: as §1

| ΔTm (DNA [1]) [°C] | ΔTm (DNA [2]) [°C] | Compound | IC50 (ZR-75-1) [µM] | IC50 (HOP-62) [µM] | IC50 (KB) [µM] | IC50 [3] [µM] | IC50 (PC-3) [µM] | IC50 (A549) [µM] | IC50 [4] [µM] |
| --- | --- | --- | --- | --- | --- | --- | --- | --- | --- |
| 4.1 | 4.1 | COc1cc2c(cc1OCCCCN1CCN(C3=NS(=O)(=O)c4ccccc4N3c3ccccc3)CC1)N=C[C@@H]1CCCN1C2=O | 0.15 | 369 | 29.4 |  | 357 |  |  |
| 6.4 | 6.7 | COc1cc2c(cc1OCCCCCN1CCN(C3=NS(=O)(=O)c4ccccc4N3C(C)C)CC1)N=C[C@@H]1CCCN1C2=O | 0.12 | 27.9 | 2.43 | 27.7 | 27.8 | 30.3 | 26.5 |

Further lines, the compound ahead of its results:

| Compound | ΔTm (DNA [1]) [°C] | ΔTm (DNA [2]) [°C] | IC50 (ZR-75-1) [µM] | IC50 (HOP-62) [µM] | IC50 (KB) [µM] | IC50 [3] [µM] | IC50 (PC-3) [µM] | IC50 (A549) [µM] | IC50 [4] [µM] |
| --- | --- | --- | --- | --- | --- | --- | --- | --- | --- |
| COc1cc2c(cc1OCCCCN1CCN(C3=NS(=O)(=O)c4ccccc4N3C(C)C)CC1)N=C[C@@H]1CCCN1C2=O | 4.2 | 4.3 | 2.24 | 343 | 26.1 |  |  |  |  |
| COc1cccc2c1C(=O)c1c(O)c3c(c(O)c1C2=O)C[C@@](O)(C(=O)CO)C[C@@H]3O[C@H]1C[C@H](N)[C@H](O)[C@H](C)O1 [DOXORUBICIN] |  |  | 2.32 |  | 0.17 | 24.9 | 2.26 |  |  |
| COc1cc2c(cc1OCCCCCN1CCN(C3=NS(=O)(=O)c4ccccc4N3c3ccccc3)CC1)N=C[C@@H]1CCCN1C2=O | 4.4 | 4.6 |  |  | 2.3 |  | 2.35 | 30.2 | 356 |
| COc1cc2c(cc1O)N=C[C@@H]1CCCN1C2=O | 0.7 | 0.7 |  |  |  |  |  |  |  |
